For assay [1], the system named is Plasmodium falciparum. Kind of assay: Antimalarial activity against drug -sensitive Plasmodium falciparum NF54 after 48 hrs by [3H]hypoxanthine incorporation assay. In kind it is functional, organism-based. The method in brief:
(§1)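 Asexual erythrocytic parasites in human red cells (1.25% hematocrit, 0.3% parasitemia) exposed to serial drug dilutions in RPMI 1640 with Hepes, AlbuMAX II, bicarbonate and neomycin. Incubation at 37 C under 93% N2/4% CO2/3% O2; [3H]hypoxanthine added after 48 h, then 24 h more. Incorporation counted by scintillation. IC50 taken from sigmoidal curves; four independent runs, each in duplicate; DMSO below 1%.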

Assay [2] deals with Plasmodium falciparum. The experiment in a line: Antimalarial activity against chloroquine and pyrimethamine -resistant Plasmodium falciparum K1 after 48 hrs by [3H]hypoxanthine incorporation assay. In kind it is functional, organism-based. In a few lines:
as §1

SMILES strings stand for the structures.

As a reminder, the IC50 is the concentration at which inhibition is half-maximal. A low value points to greater potency in that assay.

Turning to `COc1cc(C2=NCCN2)ccc1OCCCCCOc1ccc(C2=NCCN2)cc1OC`, the results for the IC50 in the assay on Plasmodium falciparum [1] and in the assay with Plasmodium falciparum [2] were 0.112 µM and 0.024 µM, respectively.

For `CCOC(=O)c1cc(C(=N)NC(C)C)ccc1OCCCCCOc1ccc(C(=N)NC(C)C)cc1C(=O)OCC`, the IC50 was 0.0282 µM with Plasmodium falciparum [1] and 0.0145 µM with Plasmodium falciparum [2].

In the case of `N=C(N)c1ccc(OCCCCCOc2ccc(C(=N)N)c(O)c2)cc1O`, the IC50 in the assay on Plasmodium falciparum [1] is 0.407 µM; in the assay on Plasmodium falciparum [2] it was 0.631 µM.

With `Fc1cc(OCCCCCOc2ccc(C3=NCCN3)c(F)c2)ccc1C1=NCCN1`, the half-inhibitory concentration (IC50) in the assay with Plasmodium falciparum [1] is 0.0501 µM; in the assay with Plasmodium falciparum [2], 0.00851 µM.

`CCOC(=O)c1cc(C(=N)N)ccc1OCCCCCOc1ccc(C(=N)N)cc1C(=O)OCC`: the concentration for half-maximal inhibition (IC50) in the assay with Plasmodium falciparum [1] was 0.0977 µM; in the assay on Plasmodium falciparum [2], 0.0263 µM.

On to `CCOC(=O)c1cc(C2=NCCN2)ccc1OCCCCCOc1ccc(C2=NCCN2)cc1C(=O)OCC`, for which the half-maximal inhibitory concentration (IC50) in the assay with Plasmodium falciparum [1] was 0.234 µM; with Plasmodium falciparum [2], 0.0331 µM.

`CCOC(=O)c1cc(C(=N)N)ccc1OCCCCCOc1ccc(C(=N)N)cc1C(N)=O`: the IC50 in the assay on Plasmodium falciparum [1] is 0.12 µM; in the assay on Plasmodium falciparum [2], 0.017 µM.

Take `N=C(N)c1ccc(OCCCCCOc2ccc(C(=N)N)cc2C(N)=O)c(C(N)=O)c1`: the IC50 in the assay with Plasmodium falciparum [1] is 0.302 µM; in the assay on Plasmodium falciparum [2], 0.0479 µM.

Consider `CC(=N)Nc1ccc(OCCCCCOc2ccc(NC(C)=N)cc2)cc1`, for which the IC50 was 0.468 µM with Plasmodium falciparum [1] and 0.0575 µM in the assay on Plasmodium falciparum [2].

`N/N=C(\N)c1ccc(OCCCCCOc2ccc(/C(N)=N/N)cc2)cc1`: the IC50 was 0.282 µM in the assay with Plasmodium falciparum [1] and 0.562 µM in the assay with Plasmodium falciparum [2].

`CC(C)NC(=N)c1ccc(OCCCCCOc2ccc(C(=N)NC(C)C)c(O)c2)cc1O`: the values for the concentration for half-maximal inhibition (IC50) in the assay with Plasmodium falciparum [1] and in the assay on Plasmodium falciparum [2] were 0.955 µM and 0.741 µM, respectively.

In the case of `Oc1cc(OCCCCCOc2ccc(C3=NCCN3)c(O)c2)ccc1C1=NCCN1`, the concentration for half-maximal inhibition (IC50) in the assay with Plasmodium falciparum [1] is 0.0589 µM; in the assay on Plasmodium falciparum [2], 0.123 µM.

Take `CC(C)NC(=N)c1ccc(OCCCCCOc2ccc(C(=N)NC(C)C)c(F)c2)cc1F`: the IC50 is 0.191 µM in the assay with Plasmodium falciparum [1] and 0.646 µM with Plasmodium falciparum [2].

As for `CNC(=N)c1ccc(OCCCCCOc2ccc(C(=N)NC)cc2)cc1`, the IC50 is 0.0269 µM in the assay with Plasmodium falciparum [1] and 0.00501 µM in the assay on Plasmodium falciparum [2].

Regarding `N=C(N)c1ccc(OCCCCCOc2ccc(C(=N)N)c(F)c2)cc1F`, the half-maximal inhibitory concentration (IC50) with Plasmodium falciparum [1] was 0.0813 µM; in the assay on Plasmodium falciparum [2] it was 0.0182 µM.

In the case of `CN1CCN=C1c1ccc(OCCCCCOc2ccc(C3=NCCN3C)cc2)cc1`, the concentration for half-maximal inhibition (IC50) was 0.204 µM in the assay with Plasmodium falciparum [1] and 0.501 µM in the assay with Plasmodium falciparum [2].

Regarding `N=C(N)c1ccc(SCCCCCSc2ccc(C(=N)N)cc2)cc1`, the half-maximal inhibitory concentration (IC50) in the assay on Plasmodium falciparum [1] is 0.0347 µM; in the assay with Plasmodium falciparum [2] it was 0.0234 µM.

For the molecule `N=C(Nc1ccc(OCCCCCOc2ccc(NC(=N)c3ccccc3)cc2)cc1)c1ccccc1`, the concentration for half-maximal inhibition (IC50) in the assay with Plasmodium falciparum [1] was 0.0347 µM; in the assay on Plasmodium falciparum [2], 0.245 µM.

Turning to `N=C(N)c1ccc(OCCCCCOc2ccc(C(=N)N)cc2Cl)c(Cl)c1`, the results for the IC50 in the assay on Plasmodium falciparum [1] and with Plasmodium falciparum [2] were 0.105 µM and 0.0324 µM, respectively.

Consider `N=C(N)c1ccc(OCCCCCOc2ccc(C(=N)N)cc2Br)c(Br)c1`, for which the IC50 with Plasmodium falciparum [1] is 0.0525 µM; in the assay on Plasmodium falciparum [2], 0.0182 µM.

Take `c1cc(C2=NCCN2)ccc1OCCCCCOc1ccc(C2=NCCN2)cc1`: the figures for the half-maximal inhibitory concentration (IC50) with Plasmodium falciparum [1] and with Plasmodium falciparum [2] were 0.0347 µM and 0.00339 µM, respectively.

As for `N=C(N)c1ccc(OCCCCCOc2ccc(C(=N)N)cc2)cc1` [PENTAMIDINE], the IC50 in the assay on Plasmodium falciparum [1] was 0.0562 µM; in the assay on Plasmodium falciparum [2] it was 0.0123 µM.

For the origin of these results see ChEMBL document CHEMBL1629469, “Pharmacophore model for pentamidine analogs active against Plasmodium falciparum” (Eur J Med Chem, 2010).
